Source: ChEMBL document CHEMBL3797146, “FimH Antagonists: Phosphate Prodrugs Improve Oral Bioavailability” (J Med Chem, 2016)

Legend:
[1] = Thermodynamic solubility of the compound in 50 mM pH 6.5 phosphate buffer by LC-MS method; type: physicochemical; settings: read-out: Therm_solubility
Outline: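 Thermodynamic solubility determined in phosphate buffer (50 mM, pH 6.5).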

[2] = Stability of the compound assessed as half life for human Caco2 cells phosphatase mediated compound hydrolysis at 62.5 uM by LC-MS method; type: ADME, cell-based; settings: Caco-2 cells
Outline: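 Prodrug in Dulbecco's Modified Eagle's Medium (62.5 µM) applied to the apical chamber of the Caco-2 system. Unchanged prodrug was monitored by LC-MS, and t1/2 was calculated from remaining prodrug concentration versus incubation time.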

Mus musculus [3] = assay: Tmax in C3H/HeN mouse assessed as compound 5 level at 10 mg/kg, po administered as single dose by LC-MS method; type: ADME, organism-based; settings: in vivo
Outline: (§1)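 Single oral dose given to female C3H/HeN mice. Active principle was measured in urine over 0–24 h, and Cmax, Tmax and urine AUC0–24 were derived from the concentration profiles. The 7.7 mg/kg dose was given as a suspension. Values are means with SD for groups of three mice, or five at 7.7 mg/kg.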

[4] = AUC (0 to 24 hrs) in C3H/HeN mouse urine assessed as compound 5 level at 10 mg/kg, po administered as single dose by LC-MS method; type: ADME, organism-based; set-up: time < 24 hr, dose 10 mg/kg, route oral; settings: in vivo; outline: as §1
[5] = Drug metabolism in human Caco2 cells assessed as active parent compound level in basolateral side at 62.5 uM applied at apical compartment measured after 60 mins by LC-MS method; type: ADME, cell-based; settings: caco-2, 1 h
Outline: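 Caco-2 monolayer. Test article in Dulbecco's Modified Eagle's Medium at 62.5 µM was applied to the apical chamber. After 60 min, the active principle that had accumulated in the basal receiver chamber was quantified.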

Mus musculus [6] = assay: Cmax in C3H/HeN mouse assessed as compound 5 level at 10 mg/kg, po administered as single dose by LC-MS method; type: ADME, organism-based; set-up: dose 10 mg/kg, route oral; settings: in vivo; outline: as §1
[7] = Stability in simulated gastric fluid assessed as parent compound remaining in absence of pepsin after 2 hrs; type: ADME, tissue-based, Stomach; settings: simulated gastric fluid without pepsin; read-out: Stability
Outline: (§2)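 Compound incubated for 120 min in fasted- or fed-state simulated gastric fluid, in simulated gastric fluid, or in buffer sGF (sGF prepared without pepsin), with water as reference medium. Remaining compound is expressed as percent of the t=0 concentration, as the mean of triplicates ± SD.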

[8] = Stability in buffer simulated gastric fluid assessed as parent compound remaining in absence of pepsin after 2 hrs; type: ADME, tissue-based, Stomach; settings: buffer simulated gastric fluid without pepsin; read-out: Stability; outline: as §2
[9] = Stability in fed state simulated gastric fluid assessed as parent compound remaining in absence of pancreatin after 2 hrs; type: ADME, tissue-based, Stomach; settings: fed state simulated gastric fluid without pancreatin; read-out: Stability
[10] = Stability in fasted state simulated gastric fluid assessed as parent compound remaining in absence of pepsin after 2 hrs; type: ADME, tissue-based, Stomach; settings: fasted state simulated gastric fluid without pepsin; read-out: Stability; outline: as §2
[11] = Stability in fed state simulated gastric fluid assessed as parent compound remaining in absence of pepsin after 2 hrs; type: ADME, tissue-based, Stomach; settings: fed state simulated gastric fluid without pepsin; read-out: Stability; outline: as §2
[12] = Stability in buffer simulated gastric fluid assessed as parent compound remaining in absence of pepsin after 2 hrs; settings: buffer simulated gastric fluid without pepsin
[13] = Stability in water assessed as parent compound remaining in absence of pepsin after 2 hrs; type: physicochemical; settings: read-out: Stability; outline: as §2
[14] = Stability in water assessed as parent compound remaining in absence of pancreatin after 2 hrs; type: physicochemical; settings: read-out: Stability
[15] = Stability in fasted state simulated gastric fluid assessed as parent compound remaining in absence of pancreatin after 2 hrs; type: ADME, tissue-based, Stomach; settings: fasted state simulated gastric fluid without pancreatin; read-out: Stability
[16] = Stability in simulated gastric fluid assessed as parent compound remaining in absence of pancreatin after 2 hrs; type: ADME, tissue-based, Stomach; settings: simulated gastric fluid without pancreatin; read-out: Stability
Mus musculus [17] = assay: Tmax in C3H/HeN mouse assessed as compound 4 level at 10 mg/kg, po administered as single dose by LC-MS method; type: ADME, organism-based; settings: in vivo; outline: as §1
[18] = AUC (0 to 24 hrs) in C3H/HeN mouse urine assessed as compound 4 level at 10 mg/kg, po administered as single dose by LC-MS method; type: ADME, organism-based; set-up: dose 10 mg/kg, time < 24 hr, route oral; settings: in vivo; outline: as §1
Mus musculus [19] = assay: Cmax in C3H/HeN mouse assessed as compound 4 level at 10 mg/kg, po administered as single dose by LC-MS method; type: ADME, organism-based; set-up: dose 10 mg/kg, route oral; settings: in vivo; outline: as §1

Row | Compound | solubility thermodynamic [1] [µg/mL] | half-life at 62.5 µM [2] [min] | remaining at 2 h [7] [%] | remaining at 2 h [8] [%] | remaining at 2 h [9] [%] | remaining at 2 h [10] [%] | remaining at 2 h [11] [%] | remaining at 2 h [12] [%] | remaining at 2 h [13] [%] | remaining at 2 h [14] [%] | remaining at 2 h [15] [%] | remaining at 2 h [16] [%] | also measured
1 | N.N.O=P(O)(O)OC[C@H]1O[C@H](Oc2ccc(-c3ccccc3)cc2)[C@@H](O)[C@@H](O)[C@@H]1O | > 3000 | > 60 |  |  |  |  |  |  |  |  |  |  | 
2 | N.N.O=P(O)(O)O[C@@H]1[C@H](O)[C@@H](Oc2ccc(-c3ccccc3)cc2)O[C@H](CO)[C@H]1O | > 3000 | 13 |  |  |  |  |  |  |  |  |  |  | 
3 | N.N.O=[N+]([O-])c1ccc2c(c1)CCN2c1ccc(O[C@H]2O[C@H](COCOP(=O)(O)O)[C@@H](O)[C@H](O)[C@@H]2O)cc1 | > 3000 | 11 |  |  |  |  |  |  |  |  |  |  | Tmax (Mus musculus [3]): 3 h; AUC [4]: 24.6 µg·h/mL; Drug metabolism [5]: Dose-dependent effect; Cmax (Mus musculus [6]): 4.5 µg/mL
4 | N.N.O=P(O)(O)O[C@H]1[C@H](O)[C@H](O)[C@@H](Oc2ccc(-c3ccccc3)cc2)O[C@@H]1CO | 2700 | > 60 |  |  |  |  |  |  |  |  |  |  | 
5 | N#Cc1ccc(-c2ccc(O[C@H]3O[C@H](COP(=O)([O-])[O-])[C@@H](O)[C@H](O)[C@@H]3O)c(Cl)c2)cc1.[Na+].[Na+] | > 3000 | 48 | > 80 | > 80 | > 80 | > 80 | > 80 | > 80 | > 80 | > 80 | > 80 | > 80 | 
6 | N#Cc1ccc(-c2ccc(O[C@H]3O[C@H](CO)[C@@H](OP(=O)([O-])[O-])[C@H](O)[C@@H]3O)c(Cl)c2)cc1.[Na+].[Na+] | > 3000 | 43 | > 80 | > 80 | > 80 | > 80 | > 80 | > 80 | > 80 | > 80 | > 80 | > 80 | Tmax (Mus musculus [17]): 26.4 min; AUC [18]: 226.4 µg·h/mL; Cmax (Mus musculus [19]): 57 µg/mL
7 | N.N.O=P(O)(O)O[C@@H]1[C@@H](Oc2ccc(-c3ccccc3)cc2)O[C@H](CO)[C@@H](O)[C@@H]1O | > 3000 | 12 |  |  |  |  |  |  |  |  |  |  | 
8 | N#Cc1ccc(-c2ccc(O[C@H]3O[C@H](CO)[C@@H](O)[C@H](O)[C@@H]3OP(=O)([O-])[O-])c(Cl)c2)cc1.[Na+].[Na+] | > 3000 | 13 | > 80 | > 80 | > 80 | > 80 | > 80 | > 80 | > 80 | > 80 | > 80 | > 80 | 
9 | N#Cc1ccc(-c2ccc(O[C@H]3O[C@H](CO)[C@@H](O)[C@H](OP(=O)([O-])[O-])[C@@H]3O)c(Cl)c2)cc1.[Na+].[Na+] | > 3000 | 12 |  |  |  |  |  |  |  |  |  |  | Drug metabolism [5]: Dose-dependent effect; Tmax (Mus musculus [17]): 54 min; AUC [18]: 103.9 µg·h/mL; Cmax (Mus musculus [19]): 40.7 µg/mL
